Measurements from ChEMBL document CHEMBL1287651, “Synthesis and in vitro antibacterial activity of fluoroquinolone derivatives containing 3-(N'-alkoxycarbamimidoyl)-4-(alkoxyimino) pyrrolidines” (2010).
Converted amounts (≈) assume the structure as drawn.

Legend:
Assay type in all cases: functional
Enterococcus faecium [1] = assay: Antibacterial activity against Enterococcus faecium 08-2 after 18 to 24 hrs by twofold serial dilution method
In short: (§1)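 MIC determined by the standard twofold serial dilution method on agar media, screening against Gram-positive and Gram-negative strains. Levofloxacin and gemifloxacin were run alongside as reference drugs.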

Pseudomonas aeruginosa [2] = assay: Antibacterial activity against Pseudomonas aeruginosa 09-34 after 18 to 24 hrs by twofold serial dilution method; in short: as §1
Staphylococcus aureus [3] = assay: Antibacterial activity against methicillin-sensitive Staphylococcus aureus 08-2 after 18 to 24 hrs by twofold serial dilution method
In short: (§2)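 Standard twofold serial agar dilution method on agar media for MIC determination. Screened against representative Gram-positive and Gram-negative strains. Levofloxacin and GMFX served as control drugs.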

Staphylococcus aureus [4] = assay: Antibacterial activity against Staphylococcus aureus ATCC […] after 18 to 24 hrs by twofold serial dilution method; in short: as §1
Enterococcus faecalis [5] = assay: Antibacterial activity against Enterococcus faecalis 08-10 after 18 to 24 hrs by twofold serial dilution method; in short: as §1
Enterococcus faecium [6] = assay: Antibacterial activity against Enterococcus faecium 08-7 after 18 to 24 hrs by twofold serial dilution method; in short: as §1
[7] = test system: Staphylococcus epidermidis; assay: Antibacterial activity against methicillin-resistant Staphylococcus epidermidis 09-2 after 18 to 24 hrs by twofold serial dilution method; in short: as §2
Escherichia coli [8] = assay: Antibacterial activity against Escherichia coli ATCC 25922 after 18 to 24 hrs by twofold serial dilution method; in short: as §1
Staphylococcus aureus [9] = assay: Antibacterial activity against methicillin-resistant Staphylococcus aureus 08-1 after 18 to 24 hrs by twofold serial dilution method; in short: as §2
Pseudomonas aeruginosa [10] = assay: Antibacterial activity against Pseudomonas aeruginosa ATCC 27853 after 18 to 24 hrs by twofold serial dilution method; in short: as §1
Klebsiella pneumoniae [11] = assay: Antibacterial activity against Klebsiella pneumoniae 09-23 after 18 to 24 hrs by twofold serial dilution method; in short: as §1
Pseudomonas aeruginosa [12] = assay: Antibacterial activity against Pseudomonas aeruginosa 09-35 after 18 to 24 hrs by twofold serial dilution method; in short: as §1
[13] = test system: Staphylococcus epidermidis; assay: Antibacterial activity against methicillin-sensitive Staphylococcus epidermidis 09-3 after 18 to 24 hrs by twofold serial dilution method; in short: as §2
Klebsiella pneumoniae [14] = assay: Antibacterial activity against Klebsiella pneumoniae 09-21 after 18 to 24 hrs by twofold serial dilution method; in short: as §1
Streptococcus pneumoniae [15] = assay: Antibacterial activity against Streptococcus pneumoniae 08-4 after 18 to 24 hrs by twofold serial dilution method; in short: as §1
[16] = test system: Staphylococcus epidermidis; assay: Antibacterial activity against methicillin-sensitive Staphylococcus epidermidis 09-6 after 18 to 24 hrs by twofold serial dilution method; in short: as §2
Streptococcus pneumoniae [17] = assay: Antibacterial activity against Streptococcus pneumoniae 08-2 after 18 to 24 hrs by twofold serial dilution method; in short: as §1
[18] = test system: Staphylococcus epidermidis; assay: Antibacterial activity against methicillin-resistant Staphylococcus epidermidis 09-4 after 18 to 24 hrs by twofold serial dilution method; in short: as §2
Escherichia coli [19] = assay: Antibacterial activity against Escherichia coli 08-21 after 18 to 24 hrs by twofold serial dilution method; in short: as §1
Enterococcus faecalis [20] = assay: Antibacterial activity against Enterococcus faecalis 08-12 after 18 to 24 hrs by twofold serial dilution method; in short: as §1
Escherichia coli [21] = assay: Antibacterial activity against Escherichia coli 08-22 after 18 to 24 hrs by twofold serial dilution method; in short: as §1
[22] = test system: Staphylococcus epidermidis; assay: Antibacterial activity against methicillin-resistant Staphylococcus epidermidis 09-3 after 18 to 24 hrs by twofold serial dilution method; in short: as §2
Pseudomonas aeruginosa [23] = assay: Antibacterial activity against Pseudomonas aeruginosa 09-32 after 18 to 24 hrs by twofold serial dilution method; in short: as §1
Klebsiella pneumoniae [24] = assay: Antibacterial activity against Klebsiella pneumoniae 09-22 after 18 to 24 hrs by twofold serial dilution method; in short: as §1
Pseudomonas aeruginosa [25] = assay: Antibacterial activity against Pseudomonas aeruginosa 09-33 after 18 to 24 hrs by twofold serial dilution method; in short: as §1

Compound | MIC (Enterococcus faecium [1]) [µg/mL] | MIC (Pseudomonas aeruginosa [2]) [µg/mL] | MIC (Staphylococcus aureus [3]) [µg/mL] | MIC (Staphylococcus aureus [4]) [µg/mL] | MIC (Enterococcus faecalis [5]) [µg/mL] | MIC (Enterococcus faecium [6]) [µg/mL] | MIC [7] [µg/mL] | MIC (Escherichia coli [8]) [µg/mL] | MIC (Staphylococcus aureus [9]) [µg/mL] | MIC (Pseudomonas aeruginosa [10]) [µg/mL] | MIC (Klebsiella pneumoniae [11]) [µg/mL] | MIC (Pseudomonas aeruginosa [12]) [µg/mL] | MIC [13] [µg/mL] | MIC (Klebsiella pneumoniae [14]) [µg/mL] | MIC (Streptococcus pneumoniae [15]) [µg/mL] | MIC [16] [µg/mL] | MIC (Streptococcus pneumoniae [17]) [µg/mL] | MIC [18] [µg/mL] | MIC (Escherichia coli [19]) [µg/mL] | MIC (Enterococcus faecalis [20]) [µg/mL] | other results
CO/N=C1\CN(c2c(F)cc3c(=O)c(C(=O)O)cn4c3c2OC[C@@H]4C)CC1/C(N)=N\OC (stereo not given in full) | 128 (≈ 286 µM) | > 128 | 0.25 (≈ 0.559 µM) | 0.125 (≈ 0.279 µM) | > 128 | 128 (≈ 286 µM) | 0.25 (≈ 0.559 µM) | 128 (≈ 286 µM) | 0.25 (≈ 0.559 µM) | 4 (≈ 8.94 µM) | > 128 | 8 (≈ 17.9 µM) | 0.25 (≈ 0.559 µM) | > 128 | 0.25 (≈ 0.559 µM) | 0.25 (≈ 0.559 µM) | 16 (≈ 35.8 µM) | 0.25 (≈ 0.559 µM) | > 128 | > 128 | MIC (Escherichia coli [21]): > 128 µg/mL; MIC [22]: 0.25 µg/mL (≈ 0.559 µM); MIC (Pseudomonas aeruginosa [23]): 8 µg/mL (≈ 17.9 µM); MIC (Klebsiella pneumoniae [24]): 0.5 µg/mL (≈ 1.12 µM); MIC (Pseudomonas aeruginosa [25]): > 128 µg/mL
CCO/N=C1\CN(c2c(F)cc3c(=O)c(C(=O)O)cn4c3c2OC[C@@H]4C)CC1/C(N)=N\OC (stereo not given in full) | > 128 | > 128 | 0.25 (≈ 0.542 µM) | 0.25 (≈ 0.542 µM) | 0.5 (≈ 1.08 µM) | > 128 | 0.25 (≈ 0.542 µM) | 128 (≈ 277 µM) | 0.25 (≈ 0.542 µM) | > 128 | > 128 | > 128 | 0.25 (≈ 0.542 µM) | > 128 | 0.25 (≈ 0.542 µM) | 0.5 (≈ 1.08 µM) | > 128 | 0.25 (≈ 0.542 µM) | > 128 | > 128 | MIC (Escherichia coli [21]): > 128 µg/mL; MIC [22]: 0.125 µg/mL (≈ 0.271 µM); MIC (Pseudomonas aeruginosa [23]): > 128 µg/mL; MIC (Klebsiella pneumoniae [24]): 1 µg/mL (≈ 2.17 µM); MIC (Pseudomonas aeruginosa [25]): > 128 µg/mL
CCO/N=C1\CN(c2c(F)cc3c(=O)c(C(=O)O)cn4c3c2OC[C@@H]4C)CC1/C(N)=N\OCC (stereo not given in full) | > 128 | > 128 | 64 (≈ 135 µM) | 1 (≈ 2.1 µM) | > 128 | > 128 | > 128 | 128 (≈ 269 µM) | 64 (≈ 135 µM) | 64 (≈ 135 µM) | > 128 | 64 (≈ 135 µM) | 8 (≈ 16.8 µM) | > 128 | > 128 | 8 (≈ 16.8 µM) | 64 (≈ 135 µM) | > 128 | > 128 | > 128 | MIC (Escherichia coli [21]): > 128 µg/mL; MIC [22]: > 128 µg/mL; MIC (Pseudomonas aeruginosa [23]): 64 µg/mL (≈ 135 µM); MIC (Klebsiella pneumoniae [24]): > 128 µg/mL; MIC (Pseudomonas aeruginosa [25]): > 128 µg/mL
CCn1cc(C(=O)O)c(=O)c2cc(F)c(N3C/C(=N\OC)C(/C(N)=N\O)C3)c(F)c21 (stereo not given) | > 128 | 1 (≈ 2.36 µM) | 0.25 (≈ 0.59 µM) | 0.25 (≈ 0.59 µM) | > 128 | > 128 | 1 (≈ 2.36 µM) | 128 (≈ 302 µM) | 0.25 (≈ 0.59 µM) | 1 (≈ 2.36 µM) | > 128 | > 128 | 0.25 (≈ 0.59 µM) | > 128 | > 128 | 0.25 (≈ 0.59 µM) | 1 (≈ 2.36 µM) | 1 (≈ 2.36 µM) | > 128 | > 128 | MIC (Escherichia coli [21]): > 128 µg/mL; MIC [22]: 0.25 µg/mL (≈ 0.59 µM); MIC (Pseudomonas aeruginosa [23]): 1 µg/mL (≈ 2.36 µM); MIC (Klebsiella pneumoniae [24]): 1 µg/mL (≈ 2.36 µM); MIC (Pseudomonas aeruginosa [25]): 1 µg/mL (≈ 2.36 µM)
